Experimental data reported in ChEMBL document CHEMBL1125307, “Novel 1,2,4-oxadiazoles and 1,2,4-thiadiazoles as dual 5-lipoxygenase and cyclooxygenase inhibitors” (J Med Chem, 1992).

How the values were obtained:
[1] = biological target: T1, Polyunsaturated fatty acid 5-lipoxygenase (Rattus norvegicus, UniProt P12527); test: Evaluated in vitro for its inhibitory activity against 5-lipoxygenase
T1 sequence (P12527 whole entry): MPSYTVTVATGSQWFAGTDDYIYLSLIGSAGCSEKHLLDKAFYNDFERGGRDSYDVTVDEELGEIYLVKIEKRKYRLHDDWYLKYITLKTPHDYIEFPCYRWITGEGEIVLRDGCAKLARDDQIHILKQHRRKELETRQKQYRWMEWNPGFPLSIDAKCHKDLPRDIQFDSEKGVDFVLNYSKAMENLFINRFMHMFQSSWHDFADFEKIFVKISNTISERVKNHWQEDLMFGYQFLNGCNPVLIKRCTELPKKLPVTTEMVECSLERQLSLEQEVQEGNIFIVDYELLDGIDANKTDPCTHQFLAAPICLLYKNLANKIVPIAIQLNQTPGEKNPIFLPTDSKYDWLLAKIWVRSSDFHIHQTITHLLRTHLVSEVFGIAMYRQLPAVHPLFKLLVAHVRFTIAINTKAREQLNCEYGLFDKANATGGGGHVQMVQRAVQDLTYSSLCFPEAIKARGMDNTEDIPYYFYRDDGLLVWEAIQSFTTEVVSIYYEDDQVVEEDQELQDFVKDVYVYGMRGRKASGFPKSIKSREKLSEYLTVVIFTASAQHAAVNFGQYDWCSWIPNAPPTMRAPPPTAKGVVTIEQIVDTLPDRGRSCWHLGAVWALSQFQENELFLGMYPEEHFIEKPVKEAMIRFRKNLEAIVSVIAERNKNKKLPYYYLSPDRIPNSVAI

Rattus norvegicus [2] = species: Rattus norvegicus; test: Ratio of IC50 against 5-LO to that of CO enzyme.
In short: (§1)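 In ionophore-stimulated RBL-1 cells (2×10^6/mL, PBS with 1.0 mM Ca, 10 min compound preincubation at room temperature, 5 μM A23187 for 7 min at 37 °C), supernatant LTB₄ (5-LO) and PGF₂α (CO) were each quantified by RIA over 0.10–10.0 μM. IC50s came from linear regression, and the ratio is the 5-LO IC50 over the CO IC50.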

Cyclooxygenase = biological target: T2, Cyclooxygenase (Rattus norvegicus, UniProt P35355+Q63921); test: Evaluated in vitro for its inhibitory activity against Prostaglandin G/H synthase; format: protein assay
T2 sequence (P35355 whole entry): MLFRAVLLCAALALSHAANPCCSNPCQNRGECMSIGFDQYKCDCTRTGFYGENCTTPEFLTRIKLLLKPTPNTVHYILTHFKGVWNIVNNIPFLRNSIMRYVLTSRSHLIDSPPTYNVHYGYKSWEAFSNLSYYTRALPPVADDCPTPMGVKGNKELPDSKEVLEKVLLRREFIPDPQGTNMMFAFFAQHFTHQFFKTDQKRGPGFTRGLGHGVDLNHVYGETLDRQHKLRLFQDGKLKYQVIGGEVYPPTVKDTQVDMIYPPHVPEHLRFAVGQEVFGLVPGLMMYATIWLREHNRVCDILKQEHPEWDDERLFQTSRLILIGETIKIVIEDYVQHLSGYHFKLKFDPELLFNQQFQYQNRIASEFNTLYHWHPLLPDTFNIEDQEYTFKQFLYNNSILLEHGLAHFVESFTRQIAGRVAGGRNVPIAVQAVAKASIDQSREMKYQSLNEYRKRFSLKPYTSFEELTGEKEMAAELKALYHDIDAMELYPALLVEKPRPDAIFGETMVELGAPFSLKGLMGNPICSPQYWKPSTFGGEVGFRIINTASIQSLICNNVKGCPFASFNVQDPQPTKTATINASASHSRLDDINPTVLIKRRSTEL
T2 sequence (Q63921 whole entry): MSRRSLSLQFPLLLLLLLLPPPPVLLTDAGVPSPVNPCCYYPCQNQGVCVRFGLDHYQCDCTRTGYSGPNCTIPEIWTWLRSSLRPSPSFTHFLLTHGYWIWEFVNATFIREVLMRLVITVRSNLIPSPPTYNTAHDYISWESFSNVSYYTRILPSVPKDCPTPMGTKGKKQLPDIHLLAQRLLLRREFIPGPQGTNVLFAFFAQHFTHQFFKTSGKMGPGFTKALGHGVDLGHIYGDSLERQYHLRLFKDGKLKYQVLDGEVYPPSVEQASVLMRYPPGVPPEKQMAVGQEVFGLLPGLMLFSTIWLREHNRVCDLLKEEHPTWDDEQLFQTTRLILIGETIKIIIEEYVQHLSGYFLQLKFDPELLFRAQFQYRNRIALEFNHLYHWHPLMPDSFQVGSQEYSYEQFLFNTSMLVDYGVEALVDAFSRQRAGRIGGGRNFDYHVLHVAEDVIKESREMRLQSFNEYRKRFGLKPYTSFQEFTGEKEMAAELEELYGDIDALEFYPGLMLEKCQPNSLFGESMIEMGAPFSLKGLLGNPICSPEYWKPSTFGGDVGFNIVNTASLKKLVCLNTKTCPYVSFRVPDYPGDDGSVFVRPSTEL

Rattus norvegicus [3] = test: Evaluated for the antiinflammatory activity by measuring the dose (po) which inhibited Mycobacterium induced foot-pad edema in rats; format: functional
Rattus norvegicus [4] = test: Evaluated for the percent rats with ulcers at the dose of 200 mg/kg (number of animals used per group in the experiment are 10 ); format: functional
In short: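 Male outbred Wistar rats (100-250 g) fasted 24 h, given compound orally in 0.5% HPMC (2 mL/kg), then denied food and water 6 more h. Killed with CO2; stomachs opened along greater curvature and scored for ulcers. Percent of rats with ulcers per dose; up to 200 mg/kg po, 10 rats per dose.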

Rattus norvegicus [5] = test: Evaluated for the antiinflammatory activity by measuring the percentage inhibition of edema in the carrageenan foot-pad edema test at the dose of 10 mg/kg; format: functional
In short: (§2)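 Male Wistar rats dosed orally (0.5% HPMC/0.2% Tween 80 or Labrafils, 10 mL/kg) 1 h before subplantar injection of 0.10 mL 1% carrageenan into right hind paw under light anesthesia. Paw volume by mercury plethysmography at challenge and 5 h later; percent inhibition ± SEM versus vehicle group. Doses 10.0 and 30.0 mg/kg po, 7-14 rats per dose.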

Rattus norvegicus [6] = test: Evaluated for the antiinflammatory activity by measuring the percentage inhibition of edema in the carrageenan foot-pad edema test at the dose of 30 mg/kg; format: functional; in short: as §2
[7] = biological target: T1, Polyunsaturated fatty acid 5-lipoxygenase; test: Evaluated in vitro for its inhibitory activity against 5-lipoxygenase; N=Inactive, <50% inhibition at 10 uM concentration
In short: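 RBL-1 cells grown in MEM + 12% FBS, washed in PBS pH 7.4, resuspended at 2×10^6 cells/mL in PBS with 1.0 mM calcium. Preincubated 10 min at room temperature with compound in DMSO, then stimulated with A23187 (5 μM) 7 min at 37 °C; stopped on ice. Supernatant LTB4 by radioimmunoassay.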

[8] = biological target: Cyclooxygenase (Rattus norvegicus) (UniProt P35355+Q63921); test: Inhibitory activity against Prostaglandin G/H synthase at 10 uM; format: protein assay
In short: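 Cyclooxygenase read-out in RBL-1 cells (2×10^6 cells/mL in PBS with 1.0 mM calcium): 10 min room-temperature preincubation with compound in DMSO, A23187 (5 μM) stimulation 7 min at 37 °C, ice stop. Supernatant PGF2α by radioimmunoassay; percent inhibition at a 10 μM screening concentration.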

[9] = biological target: T3, Polyunsaturated fatty acid 5-lipoxygenase (Rattus norvegicus) (UniProt P12527); conditions: at 10 µM
T3 sequence (whole entry): T1 sequence (P12527 whole entry)

Rattus norvegicus [10] = species: Rattus norvegicus; test: Ratio of IC50 against 5-LO and COX; in short: as §1
[11] = biological target: T1, Polyunsaturated fatty acid 5-lipoxygenase; test: Inhibitory activity against 5-Lipoxygenase
In short: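 Rat basophilic leukemia RBL-1 cells were grown in suspension in MEM with 12% FBS, washed, and resuspended at 2×10^6 cells/mL in PBS pH 7.4 with 1.0 mM calcium. Compound in DMSO was preincubated 10 min at room temperature, then 5 μM A23187 was added for 7 min at 37 °C. LTB₄ in the supernatant was measured by RIA at 0.10–10.0 μM. IC50 was determined by linear regression.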

Compound	IC50 [1]	Ratio (Rattus norvegicus [2])	IC50 (Cyclooxygenase)	IC50 [7]	further results
CC(C)(C)c1cc(-c2nsc(CN)n2)cc(C(C)(C)C)c1O.Cl	2.6 µM	30	0.087 µM	–	–
CSC(=N)Nc1nc(-c2cc(C(C)(C)C)c(O)c(C(C)(C)C)c2)ns1.Cl	1.2 µM	7.1	0.17 µM	–	ID40 (Rattus norvegicus [3]): 7.3 mg/kg; Activity (Rattus norvegicus [4]): 0%; inhibition in vivo at 10 mg/kg (Rattus norvegicus [5]): 30.7%; inhibition in vivo at 30 mg/kg (Rattus norvegicus [6]): 41.4%
CN(C)Cc1nc(-c2cc(C(C)(C)C)c(O)c(C(C)(C)C)c2)ns1.Cl	–	–	–	Inactive	–
CC(=N)Nc1nc(-c2cc(C(C)(C)C)c(O)c(C(C)(C)C)c2)ns1.Cl	–	–	–	Inactive	–
CN(C)c1noc(-c2cc(C(C)(C)C)c(O)c(C(C)(C)C)c2)n1	–	–	–	Inactive	inhibition [8]: 88%
CN(C)C(=N)Nc1nc(-c2cc(C(C)(C)C)c(O)c(C(C)(C)C)c2)ns1	–	–	–	–	inhibition [9]: 72%
CC(C)(C)c1cc(-c2noc(S)n2)cc(C(C)(C)C)c1O	–	68	0.05 µM	–	–
CC(C)(C)c1cc(-c2noc(N=C(N)N)n2)cc(C(C)(C)C)c1O.CS(=O)(=O)O	1.7 µM	2.5	0.67 µM	–	ID40 (Rattus norvegicus [3]): 3.1 mg/kg; Activity (Rattus norvegicus [4]): 0%; inhibition in vivo at 10 mg/kg (Rattus norvegicus [5]): 51.2%; inhibition in vivo at 30 mg/kg (Rattus norvegicus [6]): 71%
CNCc1noc(-c2cc(C(C)(C)C)c(O)c(C(C)(C)C)c2)n1	–	–	–	Inactive	inhibition [8]: 78%
Cc1nc(-c2cc(C(C)(C)C)c(O)c(C(C)(C)C)c2)no1	–	7.7	0.3 µM	–	–
CC(C)(C)c1cc(-c2nsc(NC#N)n2)cc(C(C)(C)C)c1O.C[N+](C)(C)CC[O-]	–	–	0.011 µM	–	Ratio (Rattus norvegicus [10]): 173; IC50 [11]: 1.9 µM

Now from value to compound, other results behind:

IC50 [1]	Ratio (Rattus norvegicus [2])	IC50 (Cyclooxygenase)	IC50 [7]	Compound	further results
0.14 µM	0.088	1.6 µM	–	CC(C)(C)c1cc(-c2nsc(N=C(N)N)n2)cc(C(C)(C)C)c1O.Cl	ID40 (Rattus norvegicus [3]): 5.1 mg/kg; Activity (Rattus norvegicus [4]): 0%; inhibition in vivo at 10 mg/kg (Rattus norvegicus [5]): 46.1%; inhibition in vivo at 30 mg/kg (Rattus norvegicus [6]): 61.3%
–	–	–	Inactive	Cc1ccc(S(=O)(=O)c2nc(-c3cc(C(C)(C)C)c(O)c(C(C)(C)C)c3)ns2)cc1	–
2.5 µM	0.83	3 µM	–	CC(C)(C)c1cc(-c2noc(N)n2)cc(C(C)(C)C)c1O	inhibition in vivo at 10 mg/kg (Rattus norvegicus [5]): 36%; inhibition in vivo at 30 mg/kg (Rattus norvegicus [6]): 39%
